# Source: ChEMBL document CHEMBL1127635, “Thiopyrano[2,3,4-cd]indoles as 5-lipoxygenase inhibitors: synthesis, biological profile, and resolution of 2-[2-[1-(4-chlorobenzyl)-4-methyl-6-[(5-phenylpyridin-2-yl)methoxy]-4,5 -dihydro-1H-thiopyrano[2,3,4-cd]indol-2-yl]ethoxy]butanoic acid” (J Med Chem, 1994)
# Tests used:
# [1] = target: T1, Polyunsaturated fatty acid 5-lipoxygenase (Homo sapiens, UniProt P09917); assay: In vitro inhibition of human 5-Lipoxygenase.
# T1 sequence (P09917 whole entry): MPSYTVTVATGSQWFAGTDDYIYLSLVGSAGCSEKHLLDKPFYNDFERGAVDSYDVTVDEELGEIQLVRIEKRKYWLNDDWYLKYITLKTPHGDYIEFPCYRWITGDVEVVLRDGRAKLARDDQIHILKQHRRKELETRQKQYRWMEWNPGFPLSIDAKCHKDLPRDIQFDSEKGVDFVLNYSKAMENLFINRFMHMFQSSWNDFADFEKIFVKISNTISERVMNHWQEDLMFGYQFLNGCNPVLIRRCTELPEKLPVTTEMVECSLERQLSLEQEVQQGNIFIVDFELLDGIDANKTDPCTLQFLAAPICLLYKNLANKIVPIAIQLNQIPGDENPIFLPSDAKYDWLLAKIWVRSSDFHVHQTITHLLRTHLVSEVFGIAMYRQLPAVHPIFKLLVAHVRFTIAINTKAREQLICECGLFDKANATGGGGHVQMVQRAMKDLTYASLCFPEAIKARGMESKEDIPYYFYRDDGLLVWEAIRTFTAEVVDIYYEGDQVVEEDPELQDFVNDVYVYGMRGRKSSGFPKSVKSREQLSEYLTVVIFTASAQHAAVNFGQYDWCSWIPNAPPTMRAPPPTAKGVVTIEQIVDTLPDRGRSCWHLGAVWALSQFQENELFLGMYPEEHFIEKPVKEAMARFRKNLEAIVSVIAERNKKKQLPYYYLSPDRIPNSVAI
# Method in brief: (§1)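 Spectrophotometric assay following 5-H(P)ETE production by the 100000g supernatant (S100) fraction of insect cells overexpressing human 5-LO.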
# Homo sapiens [2] = species: Homo sapiens; assay: Effect on production of LTB4 in human polymorphonuclear leukocytes; format: functional
# Method in brief: (§2)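 LTB4 biosynthesis measured in human polymorphonuclear leukocytes activated with Ca2+ ionophore.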
# Homo sapiens [3] = species: Homo sapiens; assay: (§3) Effect on production of LTB4 in human polymorphonuclear (HPMN) leukocytes; format: functional; method in brief: as §2
# [4] = target: T1, Polyunsaturated fatty acid 5-lipoxygenase; assay: Tested against 5-lipoxygenase; method in brief: as §1
# Homo sapiens [5] = species: Homo sapiens; assay: Effect on production of LTB4 in human whole blood; format: functional
# Method in brief: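 Human whole blood activated with ionophore A23187; inhibition of LTB4 biosynthesis assessed.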
# [6] = Cmax value in rat plasma when administered 20 mg/kg perorally; format: ADME, organism-based; design: dose 20 mg/kg, route oral; details: po
# Method in brief: (§4)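 Rat plasma profiles after dosing the sodium salts either orally at 20 mg/kg in 1% methocel or iv at 5 mg/kg in PEG 200. Bioavailability is calculated as AUCpo/4 × AUCiv.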
# [7] = Bioavailability in rat (dose 5 mg/kg i.v.); format: ADME, organism-based; details: in vivo, iv; method in brief: as §4
# [8] = Tmax value in rat plasma when administered 20 mg/kg perorally; format: ADME, organism-based; design: dose 20 mg/kg, route oral; details: po; method in brief: as §4
# Rattus norvegicus [9] = assay: In vivo inhibition of LBT4 in a rat pleurisy model with a 6 h pretreatment time; format: functional
# Method in brief: (§5)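 Male Sprague-Dawley rats given 0.4 mL of 0.5% carrageenan in saline intrapleurally 16 h before drug. Drug doses ranged from 3 to 0.3 mg/kg. Intrapleural calcium ionophore challenge 6 h after dosing. LTB4 in pleural exudate measured 1 h later; ED50 derived, n = 6/group.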
# Rattus norvegicus [10] = assay: Tested for percentage inhibition of dyspnea (0.5 mg/kg po using methocel) by in vivo in hyperactive rat after 2 hours pretreatment; format: functional
# Method in brief: (§6)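 Inbred hyperreactive rats pretreated with methysergide 3 mg/kg iv. Drug given at 0.5 mg/kg po in methocel before ovalbumin challenge. Read-out is % inhibition of dyspnea duration versus litter-mate-matched vehicle controls, n = 6.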
# Rattus norvegicus [11] = assay: Tested for percentage inhibition of dyspnea (0.5 mg/kg po using methocel) by in vivo in hyperactive rat after 4 hours pretreatment; format: functional; method in brief: as §6
# [12] = Inhibition of Ascaris antigen induced bronchoconstriction in the conscious squirrel monkey at 0.1 mg/kg dose (Change in airway resistance); format: functional
# Method in brief: (§7)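 Allergic conscious squirrel monkeys pretreated with drug for 4 h, then challenged with aerosolized Ascaris antigen (1:25 dilution). Airway resistance (RL) increase and dynamic compliance (Cdyn) decrease recorded; % inhibition versus control, mean ± SEM.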
# [13] = Inhibition of Ascaris antigen induced bronchoconstriction in the conscious squirrel monkey at 0.3 mg/kg dose (Change in airway resistance); format: functional; method in brief: as §7
# [14] = Tested for inhibition of Ascaris antigen induced bronchoconstriction in the conscious squirrel monkey at 0.1 mg/kg dose (changes in dynamic compliance); format: functional; method in brief: as §7
# [15] = Tested for inhibition of Ascaris antigen induced bronchoconstriction in the conscious squirrel monkey at 0.3 mg/kg dose (changes in dynamic compliance); format: functional; method in brief: as §7
# Homo sapiens [16] = species: Homo sapiens; assay: as §3
# Rattus norvegicus [17] = assay: In vivo inhibition of LTB4 biosynthesis in a rat pleurisy model with an 6 hr pretreatment time; format: functional; method in brief: as §5
# [18] = Tested for inhibition of Ascaris antigen induced bronchoconstriction in the conscious squirrel monkey at 0.3 mg/kg dose (changes in the airway resistance(); format: functional; method in brief: as §7
# Rattus norvegicus [19] = species: Rattus norvegicus; assay: Tested for effective inhibition of LTB4 with an 8 hr pretreatment; format: functional
smiles,measurement,setting,value
CC1Cc2c(OCc3ccc(-c4ccccc4)cn3)ccc3c2c(c(CC(=O)N(C)C(C)C(=O)O)n3Cc2ccc(Cl)cc2)S1 (stereo not given),IC50,[1],300 nM
same,IC50,Homo sapiens [2]; Homo sapiens,200 nM
CC1Cc2c(OCc3ccc(-c4ccccc4)cn3)ccc3c2c(c(CCOC(C)c2nnn[nH]2)n3Cc2ccc(Cl)cc2)S1 (stereo not given),IC50,Homo sapiens [3],10 nM
same,IC50,[4],60 nM
CCC(OCCc1c2c3c(c(OCc4ccc(-c5ccccc5)cn4)ccc3n1Cc1ccc(Cl)cc1)CC(C)S2)C(=O)O (stereo in doubt; 14f),IC50,[1],150 nM
same,IC50,Homo sapiens [5],16000 nM
same,IC50,Homo sapiens [2],10 nM
CC1Cc2c(OCc3ccc(-c4ccccc4)cn3)ccc3c2c(c(CCOC(C)C(=O)NS(C)(=O)=O)n3Cc2ccc(Cl)cc2)S1 (stereo not given),IC50,[1],22 nM
same,IC50,Homo sapiens [2]; Homo sapiens,4.5 nM
CCC(OCCc1c2c3c(c(OCc4ccc(-c5ccccc5)cn4)ccc3n1Cc1ccc(Cl)cc1)CC(C)S2)C(=O)O (stereo in doubt; 14g),IC50,[1],8 nM
same,IC50,Homo sapiens [5],1000 nM
same,IC50,Homo sapiens [2],4 nM
CCC(OCCc1c2c3c(c(OCc4ccc(-c5ccccc5)cn4)ccc3n1Cc1ccc(Cl)cc1)CC(C)S2)C(=O)O (stereo in doubt; 14d),IC50,[1],22 nM
same,Cmax,[6],5.5 µM
same,bioavailability,[7],88%
same,Tmax,[8],6 h
same,IC50,Homo sapiens [5],3800 nM
same,IC50,Homo sapiens [2],7 nM
same,ED50,Rattus norvegicus [9],0.65 mg/kg
same,Inhibition,Rattus norvegicus [10],55%
same,Inhibition,Rattus norvegicus [11],51%
same,inhibition in vivo at 0.1 mg/kg,[12],89%
same,inhibition in vivo at 0.3 mg/kg,[13],100%
same,inhibition in vivo at 0.1 mg/kg,[14],68%
same,inhibition in vivo at 0.3 mg/kg,[15],100%
CC1Cc2c(OCc3ccc(-c4ccccc4)cn3)ccc3c2c(c(CCSC(C)C(=O)O)n3Cc2ccc(Cl)cc2)S1 (stereo not given),IC50,Homo sapiens [2]; Homo sapiens,17 nM
CC1Cc2c(OCc3ccc(-c4ccccc4)cn3)ccc3c2c(c(CSCCC(=O)O)n3Cc2ccc(Cl)cc2)S1 (stereo not given),IC50,[1],55 nM
same,IC50,Homo sapiens [2]; Homo sapiens,10 nM
CCC(OCCc1c2c3c(c(OCc4ccc(-c5ccccc5)cn4)ccc3n1Cc1ccc(Cl)cc1)CC(C)S2)C(=O)O (stereo in doubt; 14e),IC50,[1],13 nM
same,IC50,Homo sapiens [5],1800 nM
same,IC50,Homo sapiens [2],3.5 nM
CC1Cc2c(OCc3ccc(-c4ccccc4)cn3)ccc3c2c(c(COCC(=O)O)n3Cc2ccc(Cl)cc2)S1 (stereo not given),IC50,Homo sapiens [2]; Homo sapiens,17 nM
CCC(CSCc1c2c3c(c(OCc4ccc(-c5ccccc5)cn4)ccc3n1Cc1ccc(Cl)cc1)CC(C)S2)C(=O)O (stereo not given),IC50,Homo sapiens [2]; Homo sapiens,6 nM
CC1Cc2c(OCc3ccc(-c4ccccc4)cn3)ccc3c2c(c(CCOC(C)(C)C(=O)O)n3Cc2ccc(Cl)cc2)S1 (stereo not given),IC50,[1],50 nM
same,IC50,Homo sapiens [2]; Homo sapiens,7 nM
CC(c1cc2ccccc2s1)N(O)C(N)=O (stereo not given) [ZILEUTON],IC50,"Homo sapiens [5]; Homo sapiens, Blood",2000 nM
same,IC50,Homo sapiens [3],1060 nM
CC1Cc2c(OCc3ccc(-c4ccccc4)cn3)ccc3c2c(c(CCNC(C)C(=O)O)n3Cc2ccc(Cl)cc2)S1 (stereo not given),IC50,[1],4000 nM
same,IC50,Homo sapiens [2]; Homo sapiens,1100 nM
CC[C@H](CSCc1c2c3c(c(OCc4ccc(-c5ccccc5)cn4)ccc3n1Cc1ccc(Cl)cc1)CC(C)S2)C(=O)O (stereo not given in full),IC50,[1],120 nM
same,IC50,Homo sapiens [2]; Homo sapiens,12 nM
CC1Cc2c(OCc3ccc(-c4ccccc4)cn3)ccc3c2c(c(COCCC(=O)O)n3Cc2ccc(Cl)cc2)S1 (stereo not given),IC50,[1],250 nM
same,IC50,Homo sapiens [2]; Homo sapiens,65 nM
CC1Cc2c(OCc3ccc(-c4ccccc4)cn3)ccc3c2c(c(CCOCC(=O)O)n3Cc2ccc(Cl)cc2)S1 (stereo not given),IC50,Homo sapiens [2]; Homo sapiens,31 nM
CC(C)(C)Sc1c(CC(C)(C)C(=O)O)n(Cc2ccc(Cl)cc2)c2ccc(OCc3ccc4ccccc4n3)cc12 [QUIFLAPON],IC50,Homo sapiens [16],3 nM
same,ED50,Rattus norvegicus [17],0.16 mg/kg
same,inhibition in vivo at 0.3 mg/kg,[15],46%
same,inhibition in vivo at 0.3 mg/kg,[18],44%
CC(=O)N(CCc1c2c3c(c(OCc4ccc(-c5ccccc5)cn4)ccc3n1Cc1ccc(Cl)cc1)CC(C)S2)C(C)C(=O)O (stereo not given),IC50,[1],900 nM
same,IC50,Homo sapiens [2]; Homo sapiens,113 nM
CC[C@@H](CSCc1c2c3c(c(OCc4ccc(-c5ccccc5)cn4)ccc3n1Cc1ccc(Cl)cc1)CC(C)S2)C(=O)O (stereo not given in full),IC50,[1],40 nM
same,IC50,Homo sapiens [2]; Homo sapiens,7 nM
CCC(OCCc1c2c3c(c(OCc4ccc(-c5ccccc5)cn4)ccc3n1Cc1ccc(Cl)cc1)CC(C)S2)C(=O)O (stereo in doubt; 14h),IC50,[1],80 nM
same,IC50,Homo sapiens [5],4800 nM
same,IC50,Homo sapiens [2],17 nM
CC1Cc2c(OCc3ccc(-c4ccccc4)cn3)ccc3c2c(c(CSCC(=O)O)n3Cc2ccc(Cl)cc2)S1 (stereo not given),IC50,Homo sapiens [2]; Homo sapiens,15 nM
CC1Cc2c(OCc3ccc(-c4ccccc4)cn3)ccc3c2c(c(CC(C)(C)Cc2nnn[nH]2)n3Cc2ccc(Cl)cc2)S1 (stereo not given),ED50,Rattus norvegicus [19],1.9 mg/kg
same,IC50,Homo sapiens [3],8 nM
CC1Cc2c(OCc3ccc(-c4ccccc4)cn3)ccc3c2c(c(CCOCCC(=O)O)n3Cc2ccc(Cl)cc2)S1 (stereo not given),IC50,[1],105 nM
same,IC50,Homo sapiens [2]; Homo sapiens,11 nM
CCC(OCCc1c2c3c(c(OCc4ccc(-c5ccccc5)cn4)ccc3n1Cc1ccc(Cl)cc1)CC(C)S2)C(=O)NS(C)(=O)=O (stereo not given),IC50,[1],20 nM
same,Cmax,[6],4 µM
same,bioavailability,[7],72%
same,Tmax,[8],4 h
same,IC50,Homo sapiens [2]; Homo sapiens,6.5 nM
CC(CC(=O)O)SCc1c2c3c(c(OCc4ccc(-c5ccccc5)cn4)ccc3n1Cc1ccc(Cl)cc1)CC(C)S2 (stereo not given),IC50,[1],70 nM
same,IC50,Homo sapiens [2]; Homo sapiens,50 nM
CC1Cc2c(OCc3ccc(-c4ccccc4)cn3)ccc3c2c(c(CSCC(C)C(=O)O)n3Cc2ccc(Cl)cc2)S1 (stereo not given),IC50,Homo sapiens [2]; Homo sapiens,20 nM
CC1Cc2c(OCc3ccc(-c4ccccc4)cn3)ccc3c2c(c(CCOC(C)C(=O)O)n3Cc2ccc(Cl)cc2)S1 (stereo not given),IC50,[1],20 nM
same,Cmax,[6],3.8 µM
same,bioavailability,[7],35%
same,Tmax,[8],2 h
same,IC50,Homo sapiens [2]; Homo sapiens,5 nM
same,Inhibition,Rattus norvegicus [10],53%
same,Inhibition,Rattus norvegicus [11],2%
